Experimental data from ChEMBL document CHEMBL1123571, “[(6,7-Dichlorobenzo[b]thien-5-yl)oxy]acetic acids and 1,1-dioxides. 1. A structurally novel class of diuretics with hypotensive activity” (1987).

Assays:
[1] = system: Mus musculus; test: Diuretic activity in saline loaded mice, activity is expressed as the sodium present in urine as mean milli equivalent/kg per 5 hr at 64 mg/kg oral dose; type: functional
How it was run: (§1)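 Male CD-1 mice (18–24 g), 10 per treatment group, housed five per metabolic cage. Compound was given orally in 1% saline at 10 mL/kg, with a vehicle control group. Pooled urine was analysed for sodium by flame photometry. Values are mean mequiv/kg over 0–5 h.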

[2] = system: Mus musculus; test: Compound was tested for diuretic activity in saline loaded mice, activity is expressed as the sodium present in urine as mean milli equivalent/kg per 5 hr at 16 mg/kg oral dose; type: functional; how it was run: as §1
[3] = system: Mus musculus; test: Compound was tested for diuretic activity in saline loaded mice, activity is expressed as the sodium present in urine as mean milli equivalent/kg per 5 hr at 32 mg/kg oral dose; type: functional; how it was run: as §1
[4] = system: Rattus norvegicus; test: Hypotensive activity was determined in Spontaneously hypertensive rats (SHR) and initial blood pressure was determined at 25 mg/kg oral dose; type: functional
[5] = system: Rattus norvegicus; test: Hypotensive activity was determined in Spontaneously hypertensive rats (SHR) and peak decrease in systolic blood pressure on third day,2h post administration of 10 mg/kg oral dose was determined; type: functional, Artery
How it was run: (§2)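 Okamoto-Aoki spontaneously hypertensive rats were dosed orally every day with compound suspended in distilled water with Tween 80. Systolic BP was taken by tail-cuff plethysmography on day 1 (predose, 2 h), day 3 (predose, 2 h) and day 5 (predose, 2 and 4 h). The value is the peak fall at day 3, 2 h postdose, ± SEM. Four rats were used in the screen and 4–8 per dose in dose-response.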

[6] = system: Rattus norvegicus; test: Hypotensive activity was determined in Spontaneously hypertensive rats (SHR) and peak decrease in systolic blood pressure on third day,2h post administration of 25 mg/kg oral dose was determined; type: functional, Artery; how it was run: as §2
[7] = system: Rattus norvegicus; test: Hypotensive activity was determined in Spontaneously hypertensive rats (SHR) and initial blood pressure was determined at 10 mg/kg oral dose; type: functional
[8] = system: Rattus norvegicus; test: Hypotensive activity was determined in Spontaneously hypertensive rats (SHR) and initial blood pressure was determined at 50 mg/kg oral dose; type: functional
[9] = system: Rattus norvegicus; test: Hypotensive activity was determined in Spontaneously hypertensive rats (SHR) and initial blood pressure was determined at 3 mg/kg oral dose; type: functional
[10] = system: Rattus norvegicus; test: Hypotensive activity was determined in Spontaneously hypertensive rats (SHR) and peak decrease in systolic blood pressure on third day,2h post administration of 3 mg/kg oral dose was determined; type: functional, Artery; how it was run: as §2
[11] = system: Rattus norvegicus; test: Hypotensive activity was determined in Spontaneously hypertensive rats (SHR) and initial blood pressure was determined at 1 mg/kg oral dose; type: functional
[12] = system: Rattus norvegicus; test: Hypotensive activity was determined in Spontaneously hypertensive rats (SHR) and peak decrease in systolic blood pressure on third day,2h post administration of 1 mg/kg oral dose was determined; type: functional, Artery; how it was run: as §2
[13] = system: Rattus norvegicus; test: Hypotensive activity was determined in Spontaneously hypertensive rats (SHR) and peak decrease in systolic blood pressure on third day,2h post administration of 50 mg/kg oral dose was determined; type: functional, Artery; how it was run: as §2

Row | SMILES | mequiv of Na+/kg [1] | mequiv of Na+/kg [2] | mequiv of Na+/kg [3] | Initial blood pressure [4] [mmHg] | Change in BP [5] [mmHg] | Change in BP [6] [mmHg] | Initial blood pressure [7] [mmHg] | Initial blood pressure [8] [mmHg] | Initial blood pressure [9] [mmHg] | Change in BP [10] [mmHg] | Initial blood pressure [11] [mmHg] | Change in BP [12] [mmHg] | Change in BP [13] [mmHg]
1 | CCc1cc2cc(OCC(=O)O)c(Cl)c(Cl)c2s1 | 2.07 0-5h | 0.74 0-5h | 1.51 0-5h | 176 | -21 | -13 | 185 |  |  |  |  |  | 
2 | Cc1cc2cc(OCC(=O)O)c(Cl)c(Cl)c2s1 | 1.16 0-5h |  |  |  | -33 |  | 196 | 215 | 173 | -37 | 177 | -42 | -51
